Converted amounts (≈) assume the structure as drawn.
What was measured:
Type in all cases: functional
Pseudomonas aeruginosa [1] = assay: Antibacterial activity against Pseudomonas aeruginosa by broth dilution method
Method in brief: (§1)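 Broth microdilution MIC per CLSI reference method; twofold serial dilutions in cation-adjusted Mueller-Hinton broth. […] Endpoint read by OD600 and confirmed visually.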

[2] = tested on: Stenotrophomonas maltophilia; assay: Antibacterial activity against Stenotrophomonas maltophilia by broth dilution method
Staphylococcus aureus = assay: Antibacterial activity against methicillin-sensitive Staphylococcus aureus by broth dilution method
Pseudomonas aeruginosa [3] = assay: Antibacterial activity against Pseudomonas aeruginosa PA1054 assessed as inhibition of biofilm formation by microtiter plate reader assay; settings: for MIC: Pseudomonas aeruginosa, PA1054
Method in brief: (§2)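 Biofilms of cystic fibrosis P. aeruginosa isolates were grown and tested by a previously described method. The endpoint was the biofilm inhibitory concentration, the drug level that prevents biofilm cell growth, compared against planktonic broth-microdilution MICs.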

Pseudomonas aeruginosa [4] = assay: Antibacterial activity against Pseudomonas aeruginosa PA1042 assessed as inhibition of biofilm formation by microtiter plate reader assay; method in brief: as §2
Pseudomonas aeruginosa [5] = assay: Antibacterial activity against Pseudomonas aeruginosa PA5063 assessed as inhibition of biofilm formation by microtiter plate reader assay; method in brief: as §2
Pseudomonas aeruginosa [6] = assay: Antibacterial activity against Pseudomonas aeruginosa PA5063 by broth dilution method; method in brief: as §1
Pseudomonas aeruginosa [7] = assay: Antibacterial activity against Pseudomonas aeruginosa PA5043 assessed as inhibition of biofilm formation by microtiter plate reader assay; method in brief: as §2
Pseudomonas aeruginosa [8] = assay: Antibacterial activity against Pseudomonas aeruginosa ATCC 27853 assessed as inhibition of biofilm formation by microtiter plate reader assay
Pseudomonas aeruginosa [9] = assay: Antibacterial activity against Pseudomonas aeruginosa PA1036 by broth dilution method; method in brief: as §1
Pseudomonas aeruginosa [10] = assay: Antibacterial activity against Pseudomonas aeruginosa PA5026 by broth dilution method; method in brief: as §1
Pseudomonas aeruginosa [11] = assay: Antibacterial activity against Pseudomonas aeruginosa PA1054 assessed as time required for reduction of bacterial load to 3 log CFU/ml at 0.2 mg/ml up to 48 hrs by time-kill assay
Method in brief: (§3)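 Overnight cultures were diluted and grown at 37°C to OD600 ≈0.3, then set at 5 × 10^5–1 × 10^6 CFU/ml in 10 ml CAMHB. Drug was added at 0.2, 0.6 or 2.0 mg/ml, and cultures were shaken at 37°C. Samples taken at 0, 0.5, 1, 2, 4, 8 and 24 h were washed twice in CAMHB, diluted in saline and plated on Mueller-Hinton agar. Plates were incubated up to 48 h before colony counting.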

Pseudomonas aeruginosa [12] = assay: Antibacterial activity against Pseudomonas aeruginosa PA1022 assessed as time required for reduction of bacterial load to 3 log CFU/ml at 0.2 mg/ml up to 48 hrs by time-kill assay; method in brief: as §3
Pseudomonas aeruginosa [13] = assay: Antibacterial activity against Pseudomonas aeruginosa PA5043 assessed as time required for reduction of bacterial load to 3 log CFU/ml at 0.2 mg/ml up to 48 hrs by time-kill assay; method in brief: as §3
Pseudomonas aeruginosa [14] = assay: Antibacterial activity against Pseudomonas aeruginosa PA880 assessed as time required for reduction of bacterial load to 3 log CFU/ml at 0.2 mg/ml up to 48 hrs by time-kill assay; method in brief: as §3
Pseudomonas aeruginosa [15] = assay: Antibacterial activity against Pseudomonas aeruginosa PA881 assessed as time required for reduction of bacterial load to 3 log CFU/ml at 0.2 mg/ml up to 48 hrs by time-kill assay; method in brief: as §3
Pseudomonas aeruginosa [16] = assay: Antibacterial activity against Pseudomonas aeruginosa PA1036 assessed as time required for reduction of bacterial load to 3 log CFU/ml at 0.2 mg/ml up to 48 hrs by time-kill assay; method in brief: as §3
Pseudomonas aeruginosa [17] = assay: Antibacterial activity against Pseudomonas aeruginosa PA876 assessed as time required for reduction of bacterial load to 3 log CFU/ml at 0.2 mg/ml up to 48 hrs by time-kill assay; method in brief: as §3
Pseudomonas aeruginosa [18] = assay: Antibacterial activity against Pseudomonas aeruginosa PA5020 assessed as time required for reduction of bacterial load to 3 log CFU/ml at 0.2 mg/ml up to 48 hrs by time-kill assay; method in brief: as §3
Pseudomonas aeruginosa [19] = assay: Antibacterial activity against Pseudomonas aeruginosa PA1054 assessed as time required for reduction of bacterial load to 3 log CFU/ml at 0.6 mg/ml up to 48 hrs by time-kill assay; method in brief: as §3
Pseudomonas aeruginosa [20] = assay: Antibacterial activity against Pseudomonas aeruginosa PA899 assessed as time required for reduction of bacterial load to 3 log CFU/ml at 0.6 mg/ml up to 48 hrs by time-kill assay; method in brief: as §3
Pseudomonas aeruginosa [21] = assay: Antibacterial activity against Pseudomonas aeruginosa PA1042 assessed as time required for reduction of bacterial load to 3 log CFU/ml at 0.6 mg/ml up to 48 hrs by time-kill assay; method in brief: as §3
Pseudomonas aeruginosa [22] = assay: Antibacterial activity against Pseudomonas aeruginosa PA5043 assessed as time required for reduction of bacterial load to 3 log CFU/ml at 0.6 mg/ml up to 48 hrs by time-kill assay; method in brief: as §3
Pseudomonas aeruginosa [23] = assay: Antibacterial activity against Pseudomonas aeruginosa PA880 assessed as time required for reduction of bacterial load to 3 log CFU/ml at 0.6 mg/ml up to 48 hrs by time-kill assay; method in brief: as §3
Pseudomonas aeruginosa [24] = assay: Antibacterial activity against Pseudomonas aeruginosa PA881 assessed as time required for reduction of bacterial load to 3 log CFU/ml at 0.6 mg/ml up to 48 hrs by time-kill assay; method in brief: as §3
Pseudomonas aeruginosa [25] = assay: Antibacterial activity against Pseudomonas aeruginosa PA861 assessed as time required for reduction of bacterial load to 3 log CFU/ml at 0.6 mg/ml up to 48 hrs by time-kill assay; method in brief: as §3
Pseudomonas aeruginosa [26] = assay: Antibacterial activity against Pseudomonas aeruginosa PA1022 assessed as time required for reduction of bacterial load to 3 log CFU/ml at 2 mg/ml up to 48 hrs by time-kill assay; method in brief: as §3
Pseudomonas aeruginosa [27] = assay: Antibacterial activity against Pseudomonas aeruginosa PA5043 assessed as time required for reduction of bacterial load to 3 log CFU/ml at 2 mg/ml up to 48 hrs by time-kill assay; method in brief: as §3
Pseudomonas aeruginosa [28] = assay: Antibacterial activity against Pseudomonas aeruginosa PA880 assessed as time required for reduction of bacterial load to 3 log CFU/ml at 2 mg/ml up to 48 hrs by time-kill assay; method in brief: as §3
Pseudomonas aeruginosa [29] = assay: Antibacterial activity against Pseudomonas aeruginosa PA1036 assessed as time required for reduction of bacterial load to 3 log CFU/ml at 2 mg/ml up to 48 hrs by time-kill assay; method in brief: as §3
Pseudomonas aeruginosa [30] = assay: Antibacterial activity against Pseudomonas aeruginosa PA5026 assessed as time required for reduction of bacterial load to 3 log CFU/ml at 2 mg/ml up to 48 hrs by time-kill assay; method in brief: as §3
Pseudomonas aeruginosa [31] = assay: Antibacterial activity against Pseudomonas aeruginosa PA876 assessed as time required for reduction of bacterial load to 3 log CFU/ml at 2 mg/ml up to 48 hrs by time-kill assay; method in brief: as §3
Pseudomonas aeruginosa [32] = assay: Antibacterial activity against Pseudomonas aeruginosa PA5020 assessed as time required for reduction of bacterial load to 3 log CFU/ml at 2 mg/ml up to 48 hrs by time-kill assay; method in brief: as §3
Pseudomonas aeruginosa [33] = assay: Antibacterial activity against Pseudomonas aeruginosa ATCC 27853 assessed as time required for reduction of bacterial load to 3 log CFU/ml at 2 mg/ml up to 48 hrs by time-kill assay

Row | Compound | MIC50 (Pseudomonas aeruginosa [1]) [µg/mL] | MIC90 (Pseudomonas aeruginosa [1]) [µg/mL] | MIC50 [2] [µg/mL] | MIC90 [2] [µg/mL] | MIC50 (Staphylococcus aureus) [µg/mL] | MIC90 (Staphylococcus aureus) [µg/mL] | BBC (Pseudomonas aeruginosa [3]) [µg/mL] | BBC (Pseudomonas aeruginosa [4]) [µg/mL] | BBC (Pseudomonas aeruginosa [5]) [µg/mL] | MIC (Pseudomonas aeruginosa [6]) [µg/mL] | BBC (Pseudomonas aeruginosa [7]) [µg/mL] | BBC (Pseudomonas aeruginosa [8]) [µg/mL] | MIC (Pseudomonas aeruginosa [9]) [µg/mL] | MIC (Pseudomonas aeruginosa [10]) [µg/mL] | Time (Pseudomonas aeruginosa [11]) | Time (Pseudomonas aeruginosa [12]) | Time (Pseudomonas aeruginosa [13]) | Time (Pseudomonas aeruginosa [14]) | Time (Pseudomonas aeruginosa [15]) | Time (Pseudomonas aeruginosa [16]) | also measured
1 | C[C@H]1[C@H](NC(=O)/C(=N\OC(C)(C)C(=O)O)c2csc(N)n2)C(=O)N1S(=O)(=O)O [AZTREONAM] | 4 (≈ 9.19 µM) | 128 (≈ 294 µM) | > 128 | > 128 | > 128 | > 128 | >64 | >8 | >256 | 8 (≈ 18.4 µM) | >64 | >256 | 32 (≈ 73.5 µM) | > 128 | 24 h | >24 h | 8 h | 4 h | 8 h | >24 h | MIC (Pseudomonas aeruginosa [3]): 4 µg/mL (≈ 9.19 µM); Time (Pseudomonas aeruginosa [17]): >24 h; Time (Pseudomonas aeruginosa [18]): >24 h; Time (Pseudomonas aeruginosa [19]): 24 h; Time (Pseudomonas aeruginosa [20]): 24 h; Time (Pseudomonas aeruginosa [21]): 4 h; Time (Pseudomonas aeruginosa [22]): 2 h; Time (Pseudomonas aeruginosa [23]): 4 h; Time (Pseudomonas aeruginosa [24]): 8 h; Time (Pseudomonas aeruginosa [25]): >24 h; Time (Pseudomonas aeruginosa [26]): 24 h; Time (Pseudomonas aeruginosa [27]): 2 h; Time (Pseudomonas aeruginosa [28]): 4 h; Time (Pseudomonas aeruginosa [29]): 24 h; Time (Pseudomonas aeruginosa [30]): >24 h; Time (Pseudomonas aeruginosa [31]): >24 h; Time (Pseudomonas aeruginosa [32]): 24 h; Time (Pseudomonas aeruginosa [33]): 24 h
2 | C[C@H]1COc2c(N3CCN(C)CC3)c(F)cc3c(=O)c(C(=O)O)cn1c23.C[C@H]1COc2c(N3CCN(C)CC3)c(F)cc3c(=O)c(C(=O)O)cn1c23.O [LEVOFLOXACIN] | 2 | 8 | 2 | 8 | 0.125 | 0.25 | 1 | 1 | 1 | 0.5 | 1 | 2 | 8 | 8 | <=0.5 hr | <=0.5 hr | <=0.5 hr | <=0.5 hr | <=0.5 hr | <=0.5 hr | Time (Pseudomonas aeruginosa [17]): <=0.5 hr; Time (Pseudomonas aeruginosa [18]): 4 h; Time (Pseudomonas aeruginosa [19]): <=0.5 hr; Time (Pseudomonas aeruginosa [20]): <=0.5 hr; Time (Pseudomonas aeruginosa [21]): <=0.5 hr; Time (Pseudomonas aeruginosa [22]): <=0.5 hr; Time (Pseudomonas aeruginosa [23]): <=0.5 hr; Time (Pseudomonas aeruginosa [24]): <=0.5 hr; Time (Pseudomonas aeruginosa [25]): <=0.5 hr; Time (Pseudomonas aeruginosa [26]): <=0.5 hr; Time (Pseudomonas aeruginosa [27]): <=0.5 hr; Time (Pseudomonas aeruginosa [28]): <=0.5 hr; Time (Pseudomonas aeruginosa [29]): <=0.5 hr; Time (Pseudomonas aeruginosa [30]): <=0.5 hr; Time (Pseudomonas aeruginosa [31]): <=0.5 hr; Time (Pseudomonas aeruginosa [32]): 2 h; Time (Pseudomonas aeruginosa [33]): <=0.5 hr
3 | NC[C@H]1O[C@H](O[C@H]2[C@H](O)[C@@H](O[C@H]3O[C@H](CO)[C@@H](O)[C@H](N)[C@H]3O)[C@H](N)C[C@@H]2N)[C@H](N)C[C@@H]1O [TOBRAMYCIN] | 2 (≈ 4.28 µM) | > 32 | > 32 | > 32 | 0.125 (≈ 0.267 µM) | 32 (≈ 68.4 µM) | 1 | 1 | 2 | 0.25 (≈ 0.535 µM) | 8 | 1 | 1 (≈ 2.14 µM) | 32 (≈ 68.4 µM) | <=0.5 hr | 4 h | 2 h | <=0.5 hr | <=0.5 hr | <=0.5 hr | MIC (Pseudomonas aeruginosa [3]): 1 µg/mL (≈ 2.14 µM); Time (Pseudomonas aeruginosa [17]): 4 h; Time (Pseudomonas aeruginosa [18]): 4 h; Time (Pseudomonas aeruginosa [19]): <=0.5 hr; Time (Pseudomonas aeruginosa [20]): <=0.5 hr; Time (Pseudomonas aeruginosa [21]): 1 h; Time (Pseudomonas aeruginosa [22]): 1 h; Time (Pseudomonas aeruginosa [23]): <=0.5 hr; Time (Pseudomonas aeruginosa [24]): <=0.5 hr; Time (Pseudomonas aeruginosa [25]): 8 h; Time (Pseudomonas aeruginosa [26]): 4 h; Time (Pseudomonas aeruginosa [27]): 1 h; Time (Pseudomonas aeruginosa [28]): <=0.5 hr; Time (Pseudomonas aeruginosa [29]): <=0.5 hr; Time (Pseudomonas aeruginosa [30]): <=0.5 hr; Time (Pseudomonas aeruginosa [31]): 4 h; Time (Pseudomonas aeruginosa [32]): 2 h; Time (Pseudomonas aeruginosa [33]): <=0.5 hr

— ChEMBL document CHEMBL1212734, “In vitro pharmacodynamics of levofloxacin and other aerosolized antibiotics under multiple conditions relevant to chronic pulmonary infection in cystic fibrosis” (2010)
